Laboratory results as given in ChEMBL document CHEMBL5030525, “Design, synthesis and antitumor activity evaluation of trifluoromethyl-substituted pyrimidine derivatives” (Bioorg Med Chem Lett, 2021).
pIC50: −log10 of the molar value.

What was measured:
PC-3 = assay: Antiproliferative activity against human PC-3 cells assessed as inhibition of cell growth measured after 72 hrs by MTT assay; assay type: functional, cell-based; conditions: PC-3, 72 h
How it was run: (§1)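 Cells in log phase were seeded at 3000–5000 per well and cultured 24 h at 37 °C, then exposed to a range of compound concentrations in fresh medium for 72 h. MTT was added and incubated 4 h at 37 °C, formazan was dissolved in DMSO, and absorbance was read at 490 nm. IC50 was taken from survival rate, as mean ± SD of three independent experiments. Stocks were 10 mM in DMSO.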

MGC-803 = assay: Antiproliferative activity against human MGC-803 cells assessed as inhibition of cell growth measured after 72 hrs by MTT assay; assay type: functional, cell-based; conditions: MGC-803, 72 h; how it was run: as §1
MCF7 = assay: Antiproliferative activity against human MCF7 cells assessed as inhibition of cell growth measured after 72 hrs by MTT assay; assay type: functional, cell-based; conditions: MCF7, 72 h; how it was run: as §1
NCI-H1975 = assay: Antiproliferative activity against human NCI-H1975 cells assessed as inhibition of cell growth measured after 72 hrs by MTT assay; assay type: functional, cell-based; conditions: NCI-H1975, 72 h; how it was run: as §1
GES1 = assay: Cytotoxicity against human GES1 cells assessed as reduction in cell viability measured after 72 hrs by MTT assay; assay type: cell-based; conditions: GES1, 72 h; how it was run: as §1
[1] = Selectivity index, ratio of IC50 for cytotoxicity against human GES1 cells to IC50 for antiproliferative activity against human NCI-H1975 cells; assay type: toxicity, cell-based; conditions: GES1 cells versus NCI-H1975 cells, read-out: Ratio IC50
How it was run: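 Ratio of GES-1 IC50 to H1975 IC50. Both came from the 72 h MTT assay, with IC50 as the mean ± SD of three separate experiments.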

FC(F)(F)c1ccc(CSc2nc(N3CCN(c4ccccc4)CC3)cc(C(F)(F)F)n2)cc1
pIC50 (PC-3): 4.37
pIC50 (MGC-803): 4.45
pIC50 (MCF7): < 4.30
pIC50 (NCI-H1975): < 4.30

Cc1nnc(Sc2cc(C(F)(F)F)nc(SCc3ccc(C(F)(F)F)cc3)n2)s1
pIC50 (PC-3): < 4.30
pIC50 (MGC-803): 4.94
pIC50 (MCF7): < 4.30
pIC50 (NCI-H1975): 5.51

C=CC(=O)Nc1cccc(Nc2cc(C(F)(F)F)nc(SCc3ccc(OC)cc3)n2)c1
pIC50 (PC-3): 4.80
pIC50 (MGC-803): 4.82
pIC50 (MCF7): 5.12
pIC50 (NCI-H1975): 4.99

C=CC(=O)Nc1cccc(Nc2cc(C(F)(F)F)nc(SCc3ccccc3OC)n2)c1
pIC50 (PC-3): 5.00
pIC50 (MGC-803): 4.49
pIC50 (MCF7): 4.66
pIC50 (NCI-H1975): 5.19

Cc1csc(Sc2cc(C(F)(F)F)nc(SCc3ccc(C(F)(F)F)cc3)n2)n1
pIC50 (PC-3): 4.92
pIC50 (MGC-803): 4.67
pIC50 (MCF7): 4.84
pIC50 (NCI-H1975): 5.23

C=CC(=O)Nc1cccc(Nc2cc(C(F)(F)F)nc(SCc3ccccc3F)n2)c1
pIC50 (PC-3): 5.06
pIC50 (MGC-803): 4.87
pIC50 (MCF7): 4.51
pIC50 (NCI-H1975): 4.81

FC(F)(F)c1ccc(CSc2nc(Sc3ncc(-c4ccncc4)s3)cc(C(F)(F)F)n2)cc1
pIC50 (PC-3): 5.13
pIC50 (MGC-803): 5.24
pIC50 (MCF7): 5.00
pIC50 (NCI-H1975): 4.78

CN1CCN(c2cc(C(F)(F)F)nc(SCc3ccc(C(F)(F)F)cc3)n2)CC1
pIC50 (PC-3): 4.46
pIC50 (MGC-803): 4.80
pIC50 (MCF7): 4.52
pIC50 (NCI-H1975): 4.62

C=CC(=O)Nc1cccc(Nc2cc(C(F)(F)F)nc(SCc3ccc(Cl)cc3)n2)c1
pIC50 (PC-3): 5.00
pIC50 (MGC-803): 4.53
pIC50 (MCF7): 4.80
pIC50 (NCI-H1975): 4.93

COc1ccc(Nc2cc(C(F)(F)F)nc(SCc3ccc(C(F)(F)F)cc3)n2)cc1
pIC50 (PC-3): 4.45
pIC50 (MGC-803): 5.06
pIC50 (MCF7): 4.65
pIC50 (NCI-H1975): 4.86

COc1cc(Nc2cc(C(F)(F)F)nc(SCc3ccc(C(F)(F)F)cc3)n2)cc(OC)c1OC
pIC50 (PC-3): 4.71
pIC50 (MGC-803): 4.81
pIC50 (MCF7): 4.96
pIC50 (NCI-H1975): 5.00

FC(F)(F)c1ccc(CSc2nc(N3CCSCC3)cc(C(F)(F)F)n2)cc1
pIC50 (PC-3): 4.33
pIC50 (MGC-803): 4.36
pIC50 (MCF7): < 4.30
pIC50 (NCI-H1975): < 4.30

C=CC(=O)Nc1cccc(Nc2cc(C(F)(F)F)nc(SCc3ccccc3C)n2)c1
pIC50 (PC-3): 4.82
pIC50 (MGC-803): 4.74
pIC50 (MCF7): 4.47
pIC50 (NCI-H1975): 4.83

C=CC(=O)Nc1cccc(Nc2cc(C(F)(F)F)nc(SCc3cccc(C)c3)n2)c1
pIC50 (PC-3): 5.04
pIC50 (MGC-803): 4.90
pIC50 (MCF7): 4.57
pIC50 (NCI-H1975): 4.88

C=CC(=O)Nc1cccc(Nc2cc(C(F)(F)F)nc(SCc3cccc(Cl)c3)n2)c1
pIC50 (PC-3): 4.98
pIC50 (MGC-803): 4.45
pIC50 (MCF7): 4.99
pIC50 (NCI-H1975): 4.83

FC(F)(F)c1ccc(CSc2nc(Nc3ccc(Cl)cc3Cl)cc(C(F)(F)F)n2)cc1
pIC50 (PC-3): 4.53
pIC50 (MGC-803): 4.45
pIC50 (MCF7): < 4.30
pIC50 (NCI-H1975): 4.47

Cc1ccc(Nc2cc(C(F)(F)F)nc(SCc3ccc(C(F)(F)F)cc3)n2)cc1
pIC50 (PC-3): 4.78
pIC50 (MGC-803): 4.49
pIC50 (MCF7): < 4.30
pIC50 (NCI-H1975): 4.69

C=CC(=O)Nc1cccc(Nc2cc(C(F)(F)F)nc(SCc3ccccc3Br)n2)c1
pIC50 (PC-3): 5.09
pIC50 (MGC-803): 4.51
pIC50 (MCF7): 4.70
pIC50 (NCI-H1975): 5.02

FC(F)(F)c1ccc(CSc2nc(Nc3nnn[nH]3)cc(C(F)(F)F)n2)cc1
pIC50 (PC-3): < 4.30
pIC50 (MGC-803): < 4.30
pIC50 (MCF7): < 4.30
pIC50 (NCI-H1975): < 4.30

FC(F)(F)c1ccc(CSc2nc(Sc3nnnn3-c3ccccc3)cc(C(F)(F)F)n2)cc1
pIC50 (PC-3): 4.34
pIC50 (MGC-803): 4.91
pIC50 (MCF7): 4.40
pIC50 (NCI-H1975): 4.61

C=CC(=O)Nc1cccc(Nc2cc(C(F)(F)F)nc(SCc3ccc(C)cc3)n2)c1
pIC50 (PC-3): 4.75
pIC50 (MGC-803): 4.73
pIC50 (MCF7): 4.59
pIC50 (NCI-H1975): 4.82

O=c1[nH]cc(F)c(=O)[nH]1 [FLUOROURACIL]
pIC50 (PC-3): 5.21
pIC50 (MGC-803): 5.04
pIC50 (MCF7): 5.06
pIC50 (NCI-H1975): 5.03
pIC50 (GES1): 4.72
selectivity ratio [1]: 2.06

C=CC(=O)Nc1cccc(Nc2cc(C(F)(F)F)nc(SCc3ccccc3C(F)(F)F)n2)c1
pIC50 (PC-3): 5.10
pIC50 (MGC-803): 4.57
pIC50 (MCF7): 4.76
pIC50 (NCI-H1975): 5.18

COc1ccc(Nc2cc(C(F)(F)F)nc(SCc3ccc(C(F)(F)F)cc3)n2)cn1
pIC50 (PC-3): 4.62
pIC50 (MGC-803): 4.91
pIC50 (MCF7): 4.43
pIC50 (NCI-H1975): 5.20

Nc1cccc(Nc2cc(C(F)(F)F)nc(SCc3ccc(C(F)(F)F)cc3)n2)c1
pIC50 (PC-3): 4.64
pIC50 (MGC-803): 5.05
pIC50 (MCF7): 4.87
pIC50 (NCI-H1975): 4.63
